Results of several laboratories.
Lines come from different studies, so protocols differ.
Target: Serine/threonine-protein kinase 33 (STK33, Homo sapiens, UniProt Q9BYT3)

O=C(Nc1cnn(-c2csc(C(=O)NC3COC3)c2)c1)Nc1c(F)cccc1Cl — remaining activity (enzyme activity, inhibitor; 5 µM): 81.8%
CCCCN(CCCC)C(=O)CN1C[C@H](c2cc(OC)c3c(c2)OCO3)[C@@H](C(=O)O)[C@@H]1CC(C)(C)CCC — remaining binding (cell-free assay, competition with immobilised ligand; 1 µM): 100%
COc1cc(/C=C/C(=O)CC(=O)/C=C/c2ccc(O)c(OC)c2)ccc1O — activity vs control (enzyme activity, inhibitor; 1 µM): 25%
CCN(CC)c1ccc(C2=NNC(=O)CC2C)cc1[N+](=O)[O-] (stereo not shown) — remaining activity (enzyme activity, inhibitor; 10 µM): 102%
O=C(Nc1cnn(-c2csc(C(=O)NC3COC3)c2)c1)Nc1ccccc1Cl — remaining activity (enzyme activity, inhibitor; 5 µM): 99.3%
FC(F)(F)Oc1cccc(-c2cnc3ccc(-c4ccncc4)nn23)c1 — activity vs control (enzyme activity, inhibitor, radiometric; 5 µM): 100%
Cn1cncc1C1=CN(c2ncnc3[nH]cnc23)CCS1 — inhibition (enzyme activity, inhibitor, radiometric; 50 nM): 23.6%
Cc1cc(NC(=O)c2cccc3cc(-c4cccc5[nH]nc(N)c45)ccc23)ccc1F — activity vs control (enzyme activity, inhibitor; 0.1 µM): 126%
Cn1nc(C(F)(F)F)cc1-c1cnc(N2CCc3cc(S(=O)(=O)Nc4c(F)cc(Cl)cc4F)cc(N4CCCC4=O)c32)nc1 — remaining binding (cell-free assay, competition with immobilised ligand; 1 µM): 100%
Cc1ccc(C(=O)Nc2ccc(CN3CCN(C)CC3)c(C(F)(F)F)c2)cc1C#Cc1cnc2cccnn12 — remaining activity (enzyme activity, inhibitor; 23.5 nM): 96%
CCCS(=O)(=O)Nc1ccc(F)c(C(=O)c2c[nH]c3ncc(-c4ccc(Cl)cc4)cc23)c1F — inhibition (enzyme activity, inhibitor; 1 µM): < 10%
Cn1nc(C(=O)NCc2ccc(C(=O)O)cc2)cc1-c1ccc2[nH]ccc2c1 — remaining binding (cell-free assay, competition with immobilised ligand; 0.1 µM): 87%
COc1cc(Cl)c(C(=O)N[C@@H](CN[C@H]2CC[C@@H](N)CC2)Cc2ccc(C#N)cc2)cc1-c1ccc(CN[C@H](C)c2ccc(C)cc2)o1 — remaining activity (enzyme activity, inhibitor; 1 µM): 99%
Cc1ccc(Nc2nccc(N(C)c3ccc4c(C)n(C)nc4c3)n2)cc1S(N)(=O)=O — inhibition (enzyme activity, inhibitor; 10 µM): 34%
Cn1cnc(Br)c1C1=CN(c2ncnc3[nH]cnc23)CCS1 — inhibition (enzyme activity, inhibitor, radiometric; 50 nM): 35.8%
Cc1nccc(COC(=O)N2C[C@@H]3[C@@H](CNC(=O)c4ccc5[nH]nnc5c4)[C@@H]3C2)n1 — remaining binding (cell-free assay, competition with immobilised ligand; 1 µM): 93%
Cc1cnc(NC2CCOCC2)nc1-n1cnc(C(=O)NC(CN)c2cc(F)cc(Cl)c2)c1 (stereo not shown) — remaining activity (enzyme activity, inhibitor, radiometric; 1 µM): 71%
CCc1ccccc1C(=O)Nc1n[nH]c2c(C)c(F)c(C3C(C#N)=C(C)N(C)C(C)=C3C#N)cc12 — remaining binding (cell-free assay, competition with immobilised ligand; 1 µM): 100%
COc1cc(Nc2cnc(C#N)c(O[C@H](C)CN(C)C)n2)ncc1-c1cnn(C)c1 — remaining activity (enzyme activity, inhibitor, radiometric; 10 µM): 16%
